{
  "source": "ChEMBL document CHEMBL5715941",
  "about": "“AZD1152, a selective inhibitor of Aurora B kinase, inhibits human tumor xenograft growth by inducing apoptosis” (Clin Cancer Res, 2007)",
  "key": {"SW-620 [1]": {"test_system": "SW-620", "experiment": "Antitumor activity against human SW620 cells xenografted in nude athymic rat assessed as myelosuppression at 25 mg/kg/day, iv for 4 consecutive days by flow cytometric analysis", "format": "functional, organism-based", "settings": "time 4.0 day"}, "SW-620 [2]": {"test_system": "SW-620", "experiment": "Antitumor activity against human SW620 cells xenografted in immunodeficient Swiss athymic mouse assessed as inhibition of tumor volume at 25 mg/kg/day, sc for 48 hrs on days 7 to 9 and measured on day 23 relative to control", "format": "functional", "settings": "SW-620, 408 h, time 17 day", "procedure,_shortened": "(§1)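 Male Swiss athymic nude mice, 8-12 wk; tumor cells (1×10^6-1×10^7, 50:50 Matrigel) implanted s.c. on flank. Randomized (n = 8-11) at 0.2-0.5 cm3. AZD1152 in Tris buffer pH 9, or vehicle (0.3 mol/L Tris), by 48-h s.c. osmotic mini-pump infusion (two 24-h pumps in sequence). Caliper volumes up to 3×/week; growth inhibition from change in control vs treated volume; one-tailed t test.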"}, "Calu-6": {"test_system": "Calu-6", "experiment": "Antitumor activity against human Calu-6 cells xenografted in immunodeficient Swiss athymic mouse assessed as maximum inhibition of tumor volume at 150 mg/kg/day, sc for 48 hrs on days 20 to 22 and measured on day 29 relative to control", "format": "functional", "settings": "Calu-6, 240 h, time 10 day", "procedure,_shortened": "as §1"}, "SW-620 [3]": {"test_system": "SW-620", "experiment": "Antitumor activity against human SW620 cells xenografted in nude athymic rat assessed as morphologic change at 25 mg/kg/day, iv for 4 consecutive days and measured on 5 day by H&E staining based immunohistochemistry analysis", "format": "functional, organism-based", "procedure,_shortened": "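Nude rats bearing SW620 tumors were dosed i.v. with AZD1152 at 25 mg/kg/d or with vehicle on days 1-4. Subgroups (n = 3) were killed at set days. Tumor and bone marrow sections were H&E-stained and examined histologically.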"}, "SW-620 [4]": {"test_system": "SW-620", "experiment": "Antitumor activity against human SW620 cells xenografted in nude athymic rat assessed as tumor growth inhibition at 25 mg/kg/day, iv for 4 consecutive days and measured at 8 day relative to control", "format": "functional", "settings": "SW-620, 192 h", "procedure,_shortened": "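Male nude rats with established SW620 xenografts, randomized at 0.5-1 cm3, received vehicle or AZD1152 (25 mg/kg, in Tris pH 9) as a once-daily i.v. bolus for 4 consecutive days. Tumor volume was measured by caliper (n = 10); growth inhibition relative to vehicle.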"}, "SW-620 [5]": {"test_system": "SW-620", "experiment": "Antitumor activity against human SW620 cells xenografted in Swiss nude mouse assessed as increase in large multinucleated cells at 70 mg/kg/day, sc over 48 hrs by H&E staining method", "format": "functional, organism-based", "procedure,_shortened": "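Male nude mice bearing SW620 tumors (n = 4/group) had 48-h s.c. mini-pump infusion of AZD1152 (70 mg/kg/d) or vehicle. Excised tumor sections were stained with H&E, or immunostained for PhH3 Ser10 with rabbit polyclonal antibody, HRP-polymer detection and hematoxylin counterstain.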"}, "A549": {"test_system": "A549", "experiment": "Antitumor activity against human A549 cells xenografted in immunodeficient Swiss athymic mouse assessed as inhibition of tumor volume at 25 mg/kg/day, sc for 48 hrs on days 13 to 15 and measured on day 29 relative to control", "format": "functional", "settings": "A549, 408 h, time 17 day", "procedure,_shortened": "as §1"}},
  "note": "The source made the active and inactive calls. The calls are words filed in the database; no cut-off is given here.",
  "data": [
    {"compound": "CCN(CCCOc1ccc2c(Nc3cc(CC(=O)Nc4cccc(F)c4)[nH]n3)ncnc2c1)CCOP(=O)(O)O", "note": "[BARASERTIB]", "values": [
      {"measurement": "Activity", "setting": "SW-620 [1]", "value": "Active"},
      {"measurement": "inhibition in vivo at 25 mg/kg/day", "setting": "SW-620 [2]", "value": 49, "unit": "%"},
      {"measurement": "inhibition in vivo at 150 mg/kg/day", "setting": "Calu-6", "value": 67, "unit": "%"},
      {"measurement": "Activity", "setting": "SW-620 [3]", "value": "Active"},
      {"measurement": "inhibition in vivo at 25 mg/kg/day", "setting": "SW-620 [4]", "value": 93, "unit": "%"},
      {"measurement": "Activity", "setting": "SW-620 [5]", "value": "Active"},
      {"measurement": "inhibition in vivo at 25 mg/kg/day", "setting": "A549", "value": 36, "unit": "%"}
    ]}
  ]
}
